Measurements as given in ChEMBL document CHEMBL3813661, “Humudifucol and Bioactive Prenylated Polyphenols from Hops (Humulus lupulus cv. "Cascade")” (J Nat Prod, 2016).

What was measured:
[1] = target: T1, Polyunsaturated fatty acid 5-lipoxygenase (Homo sapiens, UniProt P09917); assay: Inhibition of recombinant human 5-LO expressed in Escherichia coli MV1190 cells preincubated for 10 mins followed by addition of arachidonic acid as substrate measured after 10 mins by RP-HPLC method
T1 sequence (P09917 whole entry): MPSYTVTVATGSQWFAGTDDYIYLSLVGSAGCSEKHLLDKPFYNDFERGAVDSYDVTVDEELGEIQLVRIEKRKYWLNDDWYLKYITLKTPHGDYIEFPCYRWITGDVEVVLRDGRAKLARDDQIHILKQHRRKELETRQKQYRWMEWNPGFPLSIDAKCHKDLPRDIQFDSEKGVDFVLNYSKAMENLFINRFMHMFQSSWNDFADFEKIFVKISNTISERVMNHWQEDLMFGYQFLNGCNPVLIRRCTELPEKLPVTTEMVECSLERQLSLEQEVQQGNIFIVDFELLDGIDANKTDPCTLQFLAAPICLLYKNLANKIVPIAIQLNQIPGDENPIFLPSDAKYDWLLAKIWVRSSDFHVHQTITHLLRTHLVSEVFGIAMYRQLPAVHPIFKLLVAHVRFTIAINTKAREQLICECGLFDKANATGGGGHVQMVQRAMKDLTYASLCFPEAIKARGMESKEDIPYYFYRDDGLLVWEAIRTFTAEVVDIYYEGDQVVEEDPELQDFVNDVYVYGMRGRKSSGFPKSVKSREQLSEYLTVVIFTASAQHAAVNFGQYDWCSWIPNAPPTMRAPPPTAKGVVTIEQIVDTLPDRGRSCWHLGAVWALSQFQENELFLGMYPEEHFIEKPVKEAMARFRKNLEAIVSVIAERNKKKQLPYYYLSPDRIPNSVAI
In short: (§1)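 Recombinant human 5-LO expressed at 27 °C in E. coli MV1190 and partially purified from the 40000g supernatant on ATP-agarose. Enzyme taken up in PBS with 1 mM EDTA plus 1 mM ATP and preincubated with compound on ice 10 min. After 30 s at 37 °C, 2 mM CaCl2 and 20 μM AA added for 10 min. Stopped with methanol, products measured by RP-HPLC. Mean ± SEM, 3–4 experiments.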

[2] = target: T1, Polyunsaturated fatty acid 5-lipoxygenase; assay: Inhibition of 5-LO in human polymorphonuclear leukocytes preincubated for 10 mins followed by addition of arachidonic acid as substrate measured after 10 mins by HPLC method; type: cell-based
[3] = target: T2, Prostaglandin E synthase (Homo sapiens) (UniProt O14684); assay: Inhibition of mPGES-1 in microsomes of IL1-beta induced human A549 cells assessed as PGE2 formation by measuring enzyme residual activity at 10 uM preincubated for 15 mins followed by addition of PGH2 as substrate measured after 1 min by RP-HPLC method relative to control
T2 sequence (whole entry): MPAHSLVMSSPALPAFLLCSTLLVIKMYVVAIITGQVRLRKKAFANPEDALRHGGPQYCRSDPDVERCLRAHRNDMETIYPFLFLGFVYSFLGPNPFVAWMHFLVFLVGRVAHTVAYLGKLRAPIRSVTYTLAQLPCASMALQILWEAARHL
In short: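 Microsomes from A549 cells stimulated with IL-1β (1 ng/mL) for 48 h, diluted in 0.1 M potassium phosphate pH 7.4 with 2.5 mM glutathione. Compound or vehicle added for 15 min at 4 °C, then 20 μM PGH2 for 1 min at 4 °C. Stopped with FeCl2/citric acid containing 11β-PGE2. PGE2 measured by solid-phase extraction and RP-HPLC. Residual activity as % of control, mean ± SEM, 3–4 experiments.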

[4] = target: T3, Polyunsaturated fatty acid 5-lipoxygenase (Homo sapiens) (UniProt P09917); assay: Inhibition of 5-LO in human polymorphonuclear leukocytes assessed as residual activity at 10 uM preincubated for 10 mins followed by addition of arachidonic acid as substrate measured after 10 mins by HPLC method relative to control; type: cell-based
T3 sequence (whole entry): T1 sequence (P09917 whole entry)

[5] = target: T3, Polyunsaturated fatty acid 5-lipoxygenase (Homo sapiens); assay: Inhibition of recombinant human 5-LO expressed in Escherichia coli MV1190 cells assessed as residual activity preincubated for 10 mins followed by addition of arachidonic acid as substrate measured after 10 mins by RP-HPLC method relative to control; in short: as §1

| IC50 [1] | IC50 [2] | Activity [3] [%] | IC50 ([1]; read-out: IC50) [µM] | IC50 ([2]; read-out: IC50) [µM] | Activity [4] [%] | Activity [5] [%] | SMILES |
| --- | --- | --- | --- | --- | --- | --- | --- |
| Not Active | Not Active | 40.2 |  |  |  |  | CC(C)=CCc1c(O)cc(O)c(-c2c(O)cc(O)c(CC=C(C)C)c2O)c1O |
|  |  | 49.7 | 9.3 | > 10 | 63.1 |  | CC(C)=CCC1=C(O)[C@](O)(CC=C(C)C)C(=O)C(C(=O)CC(C)C)=C1O |
|  | Not Active | 52.7 | > 10 |  |  | 90.8 | CC(C)=CCC1=C2O[C@@H](C(C)(C)O)C[C@@]2(O)C(=O)C(C(=O)CC(C)C)=C1O |
|  |  | 32.8 | 5.9 | > 10 | 57.5 |  | CC(C)=CCC1(O)C(=O)C(CC=C(C)C)(CC=C(C)C)C(=O)C(C(=O)C(C)C)=C1O (stereo not drawn) |
|  |  | 32.3 | 2.1 | 2.9 |  |  | COc1cc(O)c(CC=C(C)C)c(O)c1C(=O)/C=C/c1ccc(O)cc1 [XANTHOHUMOL] |
|  |  | 56.5 | > 10 | > 10 | 87.5 | 66.7 | CC(C)=CCc1c(O)cc(O)c2c1O[C@H](c1ccc(O)cc1)CC2=O |
|  |  | 35.3 | > 10 | > 10 | 56.8 | 58 | COc1cc2c(c(O)c1C(=O)/C=C/c1ccc(O)cc1)C=CC(C)(C)O2 [XANTHOHUMOL C] |
